Assay results as given in ChEMBL document CHEMBL1129436, “Novel peptidyl alpha-keto amide inhibitors of calpains and other cysteine proteases” (J Med Chem, 1996).

Key:
Cathepsin B [1] = target: T1, Cathepsin B (Homo sapiens, UniProt P07858); assay: Inhibition of human cathepsin B
How it was run: (§1)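 Bovine or human cathepsin B, assayed in 20 mM sodium acetate, pH 5.2, with 0.5 mM dithiothreitol and 2% DMSO. The two enzyme sources were used interchangeably. Ki was taken from Dixon plots, with triplicate assays plotted as 1/v versus inhibitor concentration.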

[2] = target: T2, Calpain-1 catalytic subunit (Homo sapiens, UniProt P07384); assay: Inhibition of the cysteine protease human Calpain 1
T2 sequence (P07384 whole entry): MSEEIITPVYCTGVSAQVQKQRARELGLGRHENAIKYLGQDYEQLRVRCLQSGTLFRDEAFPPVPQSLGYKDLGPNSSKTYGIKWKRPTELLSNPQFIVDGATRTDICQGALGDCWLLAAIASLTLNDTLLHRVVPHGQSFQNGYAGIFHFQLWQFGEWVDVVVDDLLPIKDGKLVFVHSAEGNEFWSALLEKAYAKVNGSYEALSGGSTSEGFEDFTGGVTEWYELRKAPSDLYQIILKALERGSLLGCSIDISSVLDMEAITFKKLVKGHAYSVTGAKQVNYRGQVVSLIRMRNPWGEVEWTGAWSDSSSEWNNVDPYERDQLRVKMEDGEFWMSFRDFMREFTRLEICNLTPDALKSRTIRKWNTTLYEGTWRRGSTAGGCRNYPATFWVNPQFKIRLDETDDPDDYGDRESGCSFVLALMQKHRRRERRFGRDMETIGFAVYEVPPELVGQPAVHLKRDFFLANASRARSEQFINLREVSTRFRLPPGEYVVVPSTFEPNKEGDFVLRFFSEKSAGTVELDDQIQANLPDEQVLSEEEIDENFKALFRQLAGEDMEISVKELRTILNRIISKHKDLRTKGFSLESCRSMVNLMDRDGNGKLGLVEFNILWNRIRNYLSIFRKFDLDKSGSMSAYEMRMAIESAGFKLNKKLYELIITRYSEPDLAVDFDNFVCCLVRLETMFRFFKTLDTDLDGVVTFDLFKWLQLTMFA
How it was run: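 Calpain assay in 25 mM Tris, pH 8.0, with 10 mM CaCl₂ and 5% DMSO. […] hydrolysis was read as initial velocity (t = 30-60 s) after a 30 s delay, at room temperature. Five or more inhibitor concentrations (not above 2 × K_obs) were used at two fixed substrate levels. Ki came from Dixon plots (1/v vs I) averaged over triplicates.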

Cathepsin B [3] = target: T1, Cathepsin B; assay: Compound was evaluated for the inhibition of Cathepsin B; how it was run: as §1
Cathepsin B [4] = target: Cathepsin B (Bos taurus, UniProt P07688); assay: Inhibition of bovine cathepsin B; how it was run: as §1
Cathepsin B [5] = target: T1, Cathepsin B; assay: Compound was evaluated for the inhibition of Cathepsin B; Gives nonlinear dixon plots; how it was run: as §1
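Throughout, for IC: measured as membrane permeability of platelets.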

Row | SMILES | Ki (Cathepsin B [1]) [µM] | Ki [2] [µM] | IC (Rattus norvegicus) [µM] | Ki (Cathepsin B [3]) [µM] | Ki (Cathepsin B [4]) [µM] | Ki (Cathepsin B [5])
1 | CCC(NC(=O)C(CC(C)C)NC(=O)OCc1ccccc1)C(=O)C(=O)NCC(O)c1ccccc1 (centres undefined) | 0.37 | 1.1 | 69 |  |  | 
2 | CCNC(=O)C(=O)C(Cc1ccccc1)NC(=O)C(CC(C)C)NC(=O)OCc1ccccc1 (centres undefined) | 6 |  | 22 |  |  | 
3 | CC(C)CC(NC(=O)C(c1ccccc1)c1ccccc1)C(=O)NC(Cc1ccccc1)C(=O)C(=O)NCc1ccccn1 (centres undefined) | 2.2 | 1.1 | > 300 |  |  | 
4 | CC(C)CC(NC(=O)OCc1ccccc1)C(=O)NC(Cc1ccccc1)C(=O)C(=O)NCc1ccccc1 (centres undefined) |  |  | > 300 | 4.6 |  | 
5 | CCC(NC(=O)C(CC(C)C)NC(=O)OCc1ccccc1)C(=O)C(=O)NCCCCCO (centres undefined) | 0.28 |  | 54 |  |  | 
6 | CCC(NC(=O)C(CC(C)C)NC(=O)OCc1ccccc1)C(=O)C(=O)NCc1ccccc1 (centres undefined) | 2 |  | 30 |  |  | 
7 | CCCC(NC(=O)C(CC(C)C)NC(=O)OCc1ccccc1)C(=O)C(=O)NCCCN1CCOCC1 (centres undefined) | 4.2 | 0.25 | 18 |  |  | 
8 | CC(C)CC(NC(=O)OCc1ccccc1)C(=O)NC(Cc1ccccc1)C(=O)C(=O)NCCCN1CCOCC1 (centres undefined) | 13 | 0.12 | 54 |  |  | 
9 | CCC(NC(=O)C(CC(C)C)NC(=O)OCc1ccccc1)C(=O)C(=O)NCCCN1CCOCC1 (centres undefined) | 6.9 | 0.14 | 45 |  |  | 
10 | CCC(NC(=O)C(CC(C)C)NC(=O)OCc1ccccc1)C(=O)C(=O)NCCOCCO (centres undefined) | 2 |  | 58 |  |  | 
11 | CCC(NC(=O)C(CC(C)C)NC(=O)OCc1ccccc1)C(=O)C(=O)NCc1ccncc1 (centres undefined) | 6.4 | 1.1 | 54 |  |  | 
12 | CCC(NC(=O)C(CC(C)C)NC(=O)C(c1ccccc1)c1ccccc1)C(=O)C(=O)NCC(O)c1ccccc1 (centres undefined) |  | 0.75 | 180 |  | 0.17 | 
13 | CCC(NC(=O)C(CC(C)C)NC(=O)OCc1ccccc1)C(=O)C(=O)NCc1ccccn1 (centres undefined) | 3 | 0.64 | 110 |  |  | 
14 | CCC(NC(=O)C(CC(C)C)NC(=O)OCc1ccccc1)C(=O)C(=O)NCC1(C)CC(O)CC(C)(C)C1 (centres undefined) | 0.89 | 0.42 | 103 |  |  | 
15 | CCC(NC(=O)C(CC(C)C)NC(=O)OCc1ccccc1)C(=O)C(=O)NCCN1CCOCC1 (centres undefined) | 2.5 | 1 | 23 |  |  | 
16 | CCC(NC(=O)C(CC(C)C)NC(=O)OCc1ccccc1)C(=O)C(=O)NCc1cccnc1 (centres undefined) | 1.2 |  | > 300 |  |  | 
17 | CCC(NC(=O)C(CC(C)C)NC(=O)OCc1ccccc1)C(=O)C(=O)NCCc1ccc(O)cc1 (centres undefined) |  | 0.38 | 23 |  |  | Non linear Dixon plots
18 | CCC(NC(=O)C(CC(C)C)NC(=O)OCc1ccccc1)C(=O)C(=O)NCCCc1ccccc1 (centres undefined) | 0.2 |  | 100 |  |  | 
19 | CCCNC(=O)C(=O)C(Cc1ccccc1)NC(=O)C(CC(C)C)NC(=O)OCc1ccccc1 (centres undefined) | 3 | 0.35 | 31 |  |  | 
20 | CCC(NC(=O)C(CC(C)C)NC(=O)OCc1ccccc1)C(=O)C(=O)NCCO (centres undefined) | 4.5 | 0.8 | 78 |  |  | 
21 | CC(C)CC(NC(=O)OCc1ccccc1)C(=O)NC(Cc1ccccc1)C(=O)C(=O)NCC(O)c1ccccc1 (centres undefined) | 2.1 | 1.3 | 44 |  |  | 
22 | CCC(NC(=O)C(CC(C)C)NC(=O)OCc1ccccc1)C(=O)C(=O)NCC1CCCO1 (centres undefined) | 4.5 | 0.33 | 22 |  |  | 
23 | CCC(NC(=O)C(CC(C)C)NC(=O)OCc1ccccc1)C(=O)C(=O)NCc1cc(OC)cc(OC)c1 (centres undefined) | 1.8 | 2.3 | 30 |  |  | 
24 | CCC(NC(=O)C(CC(C)C)NC(=O)OCc1ccccc1)C(=O)C(=O)NCCc1ccccc1 (centres undefined) | 1.3 |  | 50 |  |  | 
25 | CC(C)CC(NC(=O)OCc1ccccc1)C(=O)NC(Cc1ccccc1)C(=O)C(=O)NCCc1ccccc1 (centres undefined) |  |  | 100 | 9.3 |  | 
26 | CCC(NC(=O)C(CC(C)C)NC(=O)OCc1ccccc1)C(=O)C(=O)NCc1ccco1 (centres undefined) | 6 | 0.8 | 58 |  |  | 
27 | CCC(NC(=O)C(CC(C)C)NC(=O)OCc1ccccc1)C(=O)C(=O)NCCc1c[nH]c2ccccc12 (centres undefined) |  | 0.3 | 180 |  | 0.031 | 
28 | CCNC(=O)C(=O)C(CC)NC(=O)C(CC(C)C)NC(=O)OCc1ccccc1 (centres undefined) | 2.4 |  | 100 |  |  | 
